Assay results published in ChEMBL document CHEMBL4834407, “Antiplasmodial Oleanane Triterpenoids from Terminalia albida Root Bark” (J Nat Prod, 2021).
pIC50: −log10 of the molar value. Blank lines part the entries; values can stand above or below the compound they belong to.

How the values were obtained:
[1] = system: Staphylococcus aureus; test: Antibacterial activity against Staphylococcus aureus ATCC6538; format: functional, organism-based
In short: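 S. aureus panel with doxycycline as reference drug; IC50 reported in µM.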

[2] = system: Candida albicans; test: Antifungal activity against Candida albicans ATCC59630; format: functional, organism-based
In short: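 C. albicans panel with flucytosine as reference drug; IC50 reported in µM.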

[3] = system: Plasmodium falciparum; test: Antiplasmodial activity against chloroquine-resistant Plasmodium falciparum K1 measured after 72 hrs by lactate dehydrogenase assay; format: functional, organism-based; details: K1, 72 h
In short: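 In vitro lactate dehydrogenase read-out on the chloroquine-resistant P. falciparum K1 strain; chloroquine was the reference drug.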

[4] = Cytotoxicity against human MRC5 cells measured after 7 days by MTT assay; format: cell-based; details: time 7 day
In short: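 MRC-5 human foetal lung fibroblasts; tamoxifen as positive control; IC50 reported in µM.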

[5] = Selectivity index, ratio of CC50 for cytotoxicity against human MRC5 cells to IC50 for antiplasmodial activity against chloroquine-resistant plasmodium falciparum K1; format: toxicity, cell-based; details: read-out: Ratio CC50/IC50
In short: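 Ratio of the MRC-5 value (human foetal lung fibroblasts, tamoxifen as cytotoxicity control) to the P. falciparum K1 value (lactate dehydrogenase assay, chloroquine control).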

Compound: CC1(C)CC[C@]2(C(=O)O[C@@H]3O[C@H](CO)[C@@H](O)[C@H](O)[C@H]3O)CC[C@]3(C)C(=CC(=O)[C@@H]4[C@@]5(C)C[C@@H](O)[C@H](O)[C@](C)(CO)[C@@H]5CC[C@]43C)[C@@H]2[C@H]1O
- pIC50 [1]: < 4.19
- pIC50 [2]: < 4.19
- pIC50 [3]: 5.04
- CC50 at 168 h [4]: > 64 µM
- selectivity ratio [5]: > 7

Compound: C[C@]1(CO)CC[C@]2(C(=O)O)CC[C@]3(C)C(=CC[C@@H]4[C@@]5(C)C[C@@H](O)[C@H](O)[C@@](C)(CO)[C@@H]5CC[C@]43C)[C@@H]2C1
- pIC50 [1]: < 4.19
- pIC50 [2]: < 4.19
- pIC50 [3]: 4.31
- CC50 at 168 h [4]: > 64 µM
- selectivity ratio [5]: > 1.31

Compound: CC1(C)CC[C@]2(C(=O)O)CC[C@]3(C)C(=CC(=O)[C@@H]4[C@@]5(C)C[C@@H](O)[C@H](O)[C@](C)(CO)[C@@H]5CC[C@]43C)[C@@H]2[C@@H]1O
- pIC50 [1]: < 4.19
- pIC50 [2]: < 4.19
- pIC50 [3]: 5.21
- CC50 at 168 h [4]: > 64 µM
- selectivity ratio [5]: > 10.5

- pIC50 [2]: 6.15
Compound: Nc1nc(=O)[nH]cc1F [FLUCYTOSINE]

Compound: CC1(C)CC[C@]2(C(=O)O[C@@H]3O[C@H](CO)[C@@H](O)[C@H](O)[C@H]3O)CC[C@]3(C)C(=CC(=O)[C@@H]4[C@@]5(C)C[C@@H](O)[C@H](O)[C@@](C)(CO)[C@@H]5CC[C@]43C)[C@@H]2[C@@H]1O
- pIC50 [1]: < 4.19
- pIC50 [2]: < 4.19
- pIC50 [3]: 4.86
- CC50 at 168 h [4]: > 64 µM
- selectivity ratio [5]: > 4.6

Compound: CC1(C)CC[C@]2(C(=O)O)CC[C@]3(C)C(=CC(=O)[C@@H]4[C@@]5(C)C[C@@H](O)[C@H](O)[C@](C)(CO)[C@@H]5CC[C@]43C)[C@@H]2[C@H]1O
- pIC50 [1]: < 4.19
- pIC50 [2]: < 4.19
- pIC50 [3]: 5.21
- CC50 at 168 h [4]: > 64 µM
- selectivity ratio [5]: > 10.5

Compound: CC1(C)CC[C@]2(C(=O)O)CC[C@]3(C)C(=CC(=O)[C@@H]4[C@@]5(C)C[C@@H](O)[C@H](O)[C@@](C)(CO)[C@@H]5CC[C@]43C)[C@@H]2[C@H]1O
- pIC50 [1]: < 4.19
- pIC50 [2]: < 4.19
- pIC50 [3]: 5.00
- CC50 at 168 h [4]: > 64 µM
- selectivity ratio [5]: > 6.3

- pIC50 [1]: 6.55
Compound: C[C@H]1c2cccc(O)c2C(=O)C2=C(O)[C@]3(O)C(=O)C(C(N)=O)=C(O)[C@@H](N(C)C)[C@@H]3[C@@H](O)[C@@H]21 [DOXYCYCLINE]

Compound: CC1(C)C=C2C3=CC(=O)[C@@H]4[C@@]5(C)C[C@@H](O)[C@H](O)[C@@](C)(CO)[C@@H]5CC[C@@]4(C)[C@]3(C)CC[C@@]2(C(=O)O)CC1
- pIC50 [1]: < 4.19
- pIC50 [2]: < 4.19
- pIC50 [3]: 5.16
- CC50 at 168 h [4]: > 64 µM
- selectivity ratio [5]: > 9.27

Compound: CC1(C)CC[C@]2(C(=O)O[C@@H]3O[C@H](CO)[C@@H](O)[C@H](O)[C@H]3O)CC[C@]3(C)C(=CC(=O)[C@@H]4[C@@]5(C)C[C@@H](O)[C@H](O)[C@@](C)(CO)[C@@H]5CC[C@]43C)[C@@H]2[C@H]1O
- pIC50 [1]: < 4.19
- pIC50 [2]: < 4.19
- pIC50 [3]: 4.95
- CC50 at 168 h [4]: > 64 µM
- selectivity ratio [5]: > 5.7
